ChEMBL document CHEMBL1154981, “Chemical constituents from the leaves and stems of Schisandra rubriflora” (J Nat Prod, 2010)
Converted amounts (≈) assume the structure as drawn.

Legend:
[1] = tested on: Human immunodeficiency virus 1; test: Antiviral activity against HIV1-infected human C8166 cells; format: functional, organism-based; conditions: Human immunodeficiency virus 1, C8166
Summary of the method: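 Protection of C8166 cells from HIV-1 cytopathic effects, read as EC50. Run alongside the cytotoxicity measurement, with AZT as positive control.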

[2] = Selectivity index, ratio of antiviral activity against HIV1-infected human C8166 cells over cytotoxicity against human C8166 cells; format: toxicity, cell-based; conditions: uninfected and HIV-1-infected, read-out: Selectivity Index
K562 = test: Cytotoxicity against human K562 cells after 48 hrs by SRB assay; format: functional, cell-based; conditions: K562, 48 h
HepG2 = test: Cytotoxicity against human HepG2 cells after 48 hrs by SRB assay; format: functional, cell-based; conditions: HepG2, 48 h
[3] = Cytotoxicity against human C8166 cells by MTT assay; format: cell-based
Summary of the method: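 Uninfected C8166 cells scored for viability by MTT, giving CC50. Run in parallel with the HIV-1 cytopathic-effect assay, with AZT as reference.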

| Compound | EC50 [1] | selectivity ratio [2] | IC50 (K562) | IC50 (HepG2) | CC50 [3] |
| --- | --- | --- | --- | --- | --- |
| C[C@@H]1C(=O)O[C@H]2[C@@H]1O[C@]13O[C@@]4(CC[C@]5(C)C(=O)[C@](C)(O)[C@@]2(O)[C@H]15)C[C@]12OC(=O)C[C@H]1OC(C)(C)[C@@H]2[C@@H](O)C[C@H]4C3=O [SCHIRUBRIDILACTONE A] | 30.1 µg/mL (≈ 52.2 µM) | 5.1 | > 5 µg/mL | > 5 µg/mL | – |
| C/C(=C/[C@H]1O[C@]23O[C@@]4(CC[C@]5(C)C(=O)[C@](C)(O)[C@H]1[C@H]25)C[C@]12OC(=O)C[C@H]1OC(C)(C)[C@@H]2CC=C4C3=O)C(=O)O [SCHIRUBRIDILACTONE B] | 15.2 µg/mL (≈ 28 µM) | 9 | > 5 µg/mL | > 5 µg/mL | – |
| CC1(C)O[C@@H]2CC(=O)O[C@@]23C[C@]24CC[C@]5(C)C(=O)[C@](C)(O)[C@]6(O)[C@H]7OC(=O)[C@](C)(O)[C@H]7O[C@@](O2)(C(=O)C4=CC[C@@H]13)[C@@H]65 [SCHIRUBRIDILACTONE E] | 66.8 µg/mL (≈ 116 µM) | 3.1 | > 5 µg/mL | > 5 µg/mL | – |
| CC1=C[C@H]([C@H]2O[C@]34C(=CC[C@@H]3[C@@H]2C)[C@@H]2[C@H](O)C[C@H]3C(C)(C)O[C@@H]5CC(=O)O[C@@]53C[C@@]2(O)C[C@@H]4O)OC1=O [SCHIRUBRIDILACTONE F] | 50.1 µg/mL (≈ 97 µM) | 3.5 | > 5 µg/mL | > 5 µg/mL | – |
| Cc1cn([C@H]2C[C@H](N=[N+]=[N-])[C@@H](CO)O2)c(=O)[nH]c1=O [ZIDOVUDINE] | – | – | – | – | > 200 µg/mL |

Further lines, with some results ahead:

| EC50 [1] | Compound | selectivity ratio [2] | IC50 (K562) | IC50 (HepG2) | CC50 [3] |
| --- | --- | --- | --- | --- | --- |
| 14.3 µg/mL (≈ 25.5 µM) | C[C@@H]1C(=O)[C@@]2(C)CC[C@]34C[C@]56OC(=O)C[C@H]5O[C@@](C)(CO)[C@@H]6CC[C@@]3(O)C(=O)[C@@]3(O[C@]5(C[C@H](C)C(=O)O5)[C@@H]1[C@H]32)O4 [SCHIRUBRIDILACTONE C] | 8.7 | – | – | – |
| 80.8 µg/mL (≈ 149 µM) | C[C@@H]1C(=O)O[C@H]2[C@@H]1O[C@]13O[C@@]4(CC[C@]5(C)C(=O)[C@@H](C)[C@H]2[C@H]15)C[C@]12OC(=O)C[C@H]1OC(C)(C)[C@@H]2C[C@@H]1O[C@@]14C3=O [SCHIRUBRIDILACTONE D] | 2.2 | > 5 µg/mL | > 5 µg/mL | – |
